Screen size: about 2,500 compounds; about 1,200 (48%) were called active. So high a share suggests a set chosen from earlier hits. This is one part of the list. Values without a mark were called inactive.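 How the source made its calls: active means mean activation above the low control average plus 3 SD, as set in the primary screen (cut at about 12% in these data); inactive means the rest.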
These compounds were tested against Troponin I, cardiac muscle (Homo sapiens) + Troponin T, cardiac muscle (Homo sapiens) + Troponin C, slow skeletal and cardiac muscles (Homo sapiens) (UniProt P19429+P45379+P63316) (assay: cardiac RTF calcium sensitivity activators, confirmation, biochemical, IANBD-TnC fluorescence, triplicate (AID 504383;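 further: 0% = DMSO at 0.472 mM calcium and 100% = DMSO at 2.9 mM calcium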)). Details: IANBD-labeled cardiac RTF, Ca2+ sensitivity fluorescence; at 7.2 µM; active compounds read high; scaled from EC20 to saturating calcium; tested at EC20 calcium, 0.472 mM.
In short: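 material = labelled regulated thin filaments | probe or stimulus = Ca2+ 0.472 mM, EC20 level | dosing = single nominal compound dose of 7.2 µM | schedule = 15 min at 25 °C | signal = fluorescence intensity of labelled filaments | evaluation = fluorescence gain scaled between EC20 and EC100 calcium controls | benchmarks = low control EC20 calcium, high control EC100 calcium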

Row | Compound | activation
1 | O=c1[nH]c2ccccc2nc1/C=C(\O)c1cccs1 | 11.4%
2 | O=C(CNCc1cccs1)Nc1cc(S(=O)(=O)N2CCCC2)ccc1Cl | 17.9% (active)
3 | Cn1cnnc1Sc1nc2ccccc2nc1NS(=O)(=O)c1ccccc1 | 26.2% (active)
4 | O=C(Nc1cc2c(cc1Br)OCCCO2)c1cccnc1 | 2.74%
5 | COc1ccc(-c2cc(C(F)(F)F)nc(S(=O)(=O)CCCC(=O)Nc3cc(C)on3)n2)cc1OC | 16.4% (active)
6 | COc1ccc(O)c(/C=N/c2nc3ccccc3n2C)c1 | 10.8%
7 | CSc1ccc(C2NC(=O)c3c(sc4c3CCN(C)C4)N2)cc1 (stereo unspecified) | 22.9% (active)
8 | Cc1cccc2cc3c(N)c(C(=O)N4CCCc5ccccc54)sc3nc12 | 6.58%
9 | CCCCN(C(=O)c1ccc([N+](=O)[O-])o1)c1c(N)n(CCCC)c(=O)[nH]c1=O | 5.49%
10 | CN1C(=O)c2cccc3c(N)ccc(c23)C1=O | 5.53%
11 | O=c1cc2c(c(-c3ccccc3)n1Cc1ccccc1)[C@H](CCO)NC2 | 16.1% (active)
12 | CCCN1C(=O)c2cccc3c(N4CCCCC4)ccc(c23)C1=O | 6.04%
13 | CC1(C)NC(=O)N(CCCCOc2ccc(Cl)cc2)C1=O | 0.92%
14 | CC(C)(Cc1cccc(CC(C)(C)C(=O)O)c1)C(=O)O | 12% (active)
15 | O=C1OCC/C1=C\c1ccccc1O | 3.58%
16 | Cc1nc(-n2[nH]c3c(c2=O)CCCC3)[nH]c(=O)c1Cc1ccccc1 | 28% (active)
17 | COc1ccc(-n2nc3c(N4CCC(C(=O)N5CCC(C)CC5)CC4)nnc(C)c3c2C)cc1 | 2.83%
18 | CC(C)Sc1nc2ccc(Br)cc2[nH]1 | 56.5% (active)

Row | Compound | activation
19 | CCOC(=O)N1CCC(Nc2cccc(SC)c2)CC1 | 246% (active)
20 | FC(F)(F)c1cccc(-c2nc(COc3ccc(Cl)cc3Cl)no2)c1 | 5570% (active)
21 | Cc1[nH]nc2c1C(c1cc(Br)cs1)C(C#N)=C(N)O2 (stereo unspecified) | 1.18%
22 | O=[n+]1c2c(n([O-])c3cc(F)c(N4CCCC4)cc31)CCCC2 | 259% (active)
23 | CN1CCN(CCOc2ccc(Cc3ccccc3)cc2)CC1 | 9.76%
24 | COc1ccc(/C=[N+](\[O-])C2N(c3ccccc3)C(=S)SC2(C)C)cc1OC (stereo unspecified) | 5.83%
25 | CSC1=NSC2=NC(=O)/C(=C/c3coc4ccccc4c3=O)C(=N)N12 | 3.64%
26 | CCCC(=O)NCCCc1nc2ccccc2n1C | 124% (active)
27 | O=C(NN1C(=O)/C(=C/c2ccc(O)cc2)SC1=S)c1ccccc1O | 9.61%
28 | CCCn1c(=O)c(C(=O)NNC(=O)c2ccccc2[N+](=O)[O-])c(O)c2ccccc21 | 18.9% (active)
29 | CC(C)(C)c1ccc(C(=O)Nc2cccc3ncccc23)cc1 | 10.2%
30 | Cc1cc(/C=C2\SC(=S)N(Cc3ccco3)C2=O)c(C)n1-c1cccnc1 | 48.4% (active)
31 | N#Cc1c(NC(=O)/C=C/C(=O)O)sc2c1CCN(Cc1ccccc1)C2 | 13.4% (active)
32 | CC(C)(C)C(=O)/C=c1\s/c(=C\c2ccc(-c3ccc([N+](=O)[O-])cc3)o2)c(=O)n1CC(=O)NC(N)=O | 46.3% (active)
33 | Cc1ccc(NC(=O)CO/N=C/c2ccc(N(C)C)cc2)cc1 | 6.41%
34 | Cc1ccc(S(=O)(=O)c2cc(C#N)c(=O)[nH]c2N)cc1 | 23.8% (active)
35 | N#CC(C(=O)NCc1ccccc1)c1nc2ccccc2nc1N1CCCC1 (stereo unspecified) | -1.52%
36 | O=C1/C(=C/c2cccnc2)SC(=S)N1N1CCOCC1 | 12.4% (active)

Reference: PubChem BioAssay AID504383 (The Scripps Research Institute Molecular Screening Center, 2011)
